SMILES strings stand for the structures.

Common to all, as to format: cell-based
Test [1] in a line: Inhibitory concentration measured in term of cytotoxicity against human A2780/AD10 cells. As to conditions: A2780 ADR. The gist of the method: (§1)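 Human ovarian carcinoma A2780 cells and the drug-resistant A2780/AD10 subline were exposed to compounds for three days. Growth was read by MTT cell proliferation assay. IC50 values are means ± standard error of at least four independent experiments. Compounds were scored not active when there was no activity below 50 µM.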

The nature of test [2]: Inhibitory concentration of compound required for exhibiting cytotoxic effect on human A2780 cells. The essentials: as §1
Test [3] is described as follows: Inhibitory concentration measured in term of cytotoxicity against human A2780/AD10 cells; na = not active below 50 uM. To be noted: a2780 adr. The essentials: as §1
Test [4] can be described thus: Inhibitory concentration of compound required for exhibiting cytotoxic effect on human A2780 cells; na = not active below 50 uM. The gist of the method:
as §1

Test [5] is described as follows: Inhibitory concentration of compound required for exhibiting cytotoxic effect on human A2780 cells; no. of experiment=4. The essentials:
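Human ovarian carcinoma A2780 cells exposed to drugs for three days. Growth was read by MTT (3-(4,5-dimethylthiazol-2-yl)-2,5-diphenyltetrazolium bromide) cell proliferation assay and IC50 determined. Values are means ± standard error of at least four independent experiments.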

What is called IC50 is the point on the concentration scale where inhibition reaches its midpoint. For the compound `C=C1CCC[C@@H]2CC=C[C@@H](C/C=C\C(=O)O[C@H](CO)C[C@@H]3O[C@H]3[C@@H](O)C1)O2`, the IC50 was 44 µM in test [1] and 40 µM in test [2].
`C=C1CCC[C@@H]2CC=C[C@@H](C/C=C\C(=O)O[C@H]([C@@H](O)/C=C/c3csc(C)n3)C[C@@H]3O[C@H]3[C@@H](O)C1)O2`: the IC50 result in test [3] and in test [4] was “Not Active” each time.
As for `C=C1CCC[C@@H]2CC=C[C@@H](C/C=C\C(=O)O[C@H]([C@@H](O)/C=C/[C@@H]3CC(C)=CCO3)C[C@@H]3O[C@H]3[C@@H](O)C1)O2`, the concentration for half-maximal inhibition (IC50) in test [1] turned out to be 0.074 µM; in test [2] it was 0.05 µM.
Turning to `C=C1CCC[C@@H]2CC=C[C@@H](C/C=C\C(=O)O[C@H]([C@@H](O)/C=C/C3CCCCC3)C/C=C/[C@@H](O)C1)O2`, the IC50 result in test [3] and in test [4] was “Not Active” throughout.
`C=C1CCC[C@@H]2CC=C[C@@H](C/C=C\C(=O)O[C@H]([C@@H](O)/C=C/C3CCCCC3)C[C@@H]3O[C@H]3[C@@H](O)C1)O2`: the 50% inhibitory concentration (IC50) in test [1] was determined as 8.3 µM; in test [2] it was 9 µM.
`C=C1CCC[C@@H]2CC=C[C@@H](C/C=C\C(=O)O[C@H](CO)C/C=C/[C@@H](O)C1)O2`: the IC50 entry in test [3] and in test [4] was “Not Active” throughout.
For the compound `C=C1CCC[C@@H]2CC=C[C@@H](C/C=C\C(=O)O[C@H]([C@@H](O)/C=C/[C@@H]3CC(C)=CCO3)C/C=C/[C@@H](O)C1)O2`, the results for the concentration for half-maximal inhibition (IC50) in test [1] and in test [2] were 1.1 µM and 0.43 µM, respectively.
Consider `C=C1CCC[C@@H]2CC=C[C@@H](C/C=C\C(=O)O[C@H]([C@@H](O)/C=C/c3csc(C)n3)C/C=C/[C@@H](O)C1)O2`, for which the IC50 result in test [3] and in test [4] was “Not Active” in each case.
Consider `C=C/C=C\[C@H](C)[C@H](OC(N)=O)[C@@H](C)[C@H](O)[C@@H](C)C/C(C)=C\[C@H](C)[C@@H](O)[C@@H](C)/C=C\[C@@H](O)C[C@@H]1OC(=O)[C@H](C)[C@@H](O)[C@H]1C` [DISERMOLIDE], for which the concentration for half-maximal inhibition (IC50) in test [1] is 0.1 µM; in test [5], 0.01 µM.
Consider `C=C1C[C@H](C)C[C@@H]2CC=C[C@@H](C/C=C\C(=O)O[C@H]([C@@H](O)/C=C/[C@@H]3CC(C)=CCO3)C[C@@H]3O[C@H]3[C@@H](O)C1)O2` [FIJIANOLIDE B], for which the figures for the 50% inhibitory concentration (IC50) in test [1] and in test [2] were 0.0075 µM and 0.0034 µM, respectively.
Take `CC(=O)O[C@H]1C(=O)[C@@]2(C)[C@H]([C@H](OC(=O)c3ccccc3)[C@]3(O)C[C@H](OC(=O)[C@H](O)[C@@H](NC(=O)c4ccccc4)c4ccccc4)C(C)=C1C3(C)C)[C@]1(OC(C)=O)CO[C@@H]1C[C@@H]2O` [PACLITAXEL]: the IC50 worked out at 1.5 µM in test [1] and 0.0011 µM in test [5].

For the origin of these results see ChEMBL document CHEMBL1144374, “Design, synthesis and biological evaluation of novel, simplified analogues of laulimalide: modification of the side chain” (Bioorg Med Chem Lett, 2005).
